Measurements: ChEMBL document CHEMBL5113551, “Fragment-Based Dynamic Combinatorial Chemistry for Identification of Selective α-Glucosidase Inhibitors” (ACS Med Chem Lett, 2022)

What was measured:
[1] = Inhibition of alpha glucosidase (unknown origin); design: species or system Homo sapiens
Alpha amylase = biological target: T1, Alpha amylase (Homo sapiens, UniProt P0DUB6); test: Inhibition of alpha-amylase (unknown origin)
T1 sequence (P0DUB6 whole entry): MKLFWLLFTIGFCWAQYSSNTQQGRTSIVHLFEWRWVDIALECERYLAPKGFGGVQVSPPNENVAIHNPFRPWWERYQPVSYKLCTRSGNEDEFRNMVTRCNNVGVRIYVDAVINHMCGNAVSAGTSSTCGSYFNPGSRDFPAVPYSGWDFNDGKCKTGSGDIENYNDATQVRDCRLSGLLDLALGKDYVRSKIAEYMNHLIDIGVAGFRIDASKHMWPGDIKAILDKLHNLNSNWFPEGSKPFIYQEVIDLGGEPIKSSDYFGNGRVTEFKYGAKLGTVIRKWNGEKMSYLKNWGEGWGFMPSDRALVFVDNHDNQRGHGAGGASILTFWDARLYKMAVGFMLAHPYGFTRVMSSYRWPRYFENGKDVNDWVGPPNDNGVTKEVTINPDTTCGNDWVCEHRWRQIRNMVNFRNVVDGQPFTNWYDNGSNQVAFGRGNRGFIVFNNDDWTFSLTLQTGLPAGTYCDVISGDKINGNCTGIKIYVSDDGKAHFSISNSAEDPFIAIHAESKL

[2] = Cytotoxicity against human HepG2 cells assessed as reduction in cell viability incubated for 24 hrs by CCK8 assay; assay type: toxicity, cell-based
Homo sapiens [3] = species on record: Homo sapiens; test: Mixed type of inhibition of alpha glucosidase (unknown origin) using pNPG as substrate by Lineweaver-Burk plot analysis
Outline: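 Reaction velocity was measured across a range of substrate concentrations at several inhibitor concentrations. The data were plotted as 1/V versus 1/[S] and fitted linearly (Lineweaver–Burk). The quadrant where the lines intersect assigned the inhibition type, and the enzyme Km was derived from the same plot.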

[4] = Competitive inhibition of alpha glucosidase (unknown origin) using pNPG as substrate by Dixon plot analysis; design: species or system Homo sapiens
Outline: (§1)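 Inhibition kinetics used a slightly modified, previously described method. Reciprocal velocity was plotted against inhibitor concentration at several fixed substrate concentrations (Dixon plot). The competitive constant (Ki) and noncompetitive constant (αKi) were read from this plot.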

Homo sapiens [5] = species on record: Homo sapiens; test: Non-competitive inhibition of alpha glucosidase (unknown origin) using pNPG as substrate by Dixon plot analysis; outline: as §1

Row | Compound | IC50 [1] [µM] | IC50 (Alpha amylase) [µM] | CC50 at 24 h [2] [µM] | Km (Homo sapiens [3]) [µM] | Ki [4] [µM] | alphaKi (Homo sapiens [5]) [µM]
1 | Cc1ccc(S(=O)(=O)Oc2ccc(/C=N/NC(=O)c3nc4ccccc4[nH]3)cc2)cc1 | 168 | > 200 |  |  |  | 
2 | O=C(N/N=C/c1coc2ccccc2c1=O)c1cc2ccccc2[nH]1 | 6.49 | 128.1 | > 200 |  |  | 
3 | O=C(N/N=C/c1coc2ccc(O)cc2c1=O)c1cc2ccccc2[nH]1 | 22.6 | 151.46 | > 200 |  |  | 
4 | Cc1ccc(S(=O)(=O)Oc2ccc(/C=N/NC(=O)c3ccc(O)cc3)cc2)cc1 | > 200 | > 200 |  |  |  | 
5 | Cc1ccc2occ(/C=N/NC(=O)c3cc4ccccc4[nH]3)c(=O)c2c1 | 2.52 | > 200 | > 200 | 930 | 1.98 | 2.75
6 | C[C@H]1O[C@H](O[C@H]2[C@H](O)[C@@H](O)[C@@H](O[C@H]3[C@H](O)[C@@H](O)C(O)O[C@@H]3CO)O[C@@H]2CO)[C@H](O)[C@@H](O)[C@@H]1N[C@H]1C=C(CO)[C@@H](O)[C@H](O)[C@H]1O (some centres not stated) [ACARBOSE] | 8.06 |  |  |  |  | 
7 | Cc1ccc(S(=O)(=O)Oc2ccc(/C=N/NC(=O)Cc3ccccn3)cc2)cc1 | > 200 | > 200 |  |  |  | 
8 | O=C(N/N=C/c1coc2ccccc2c1=O)c1nc2ccccc2[nH]1 | 32.5 | > 200 | > 200 |  |  | 
